Furin inh = human furin inhibitors, primary screen, biochemical, fluorescence intensity; P09958; AID 463115, 2010; purified furin, fluorogenic substrate cleavage; actives 0.061% (n = 220,000); inhibition, % at 20 µM or 30 µM; in the data active means inhibition above about 25%
NPY Y2 blocker = NPY-Y2 receptor antagonists, primary screen, cell-based; Neuropeptide Y receptor type 2 (Homo sapiens), P49146; NPY-Y2 expressing cells, antagonist mode; AID 793, 2007; inhibition, % at 2.7 µM; actives 0.99% (n = 140,000);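 further: 0% = vehicle with agonist challenge and 100% = reference antagonist with challenge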
KCC2 mod = KCC2 cotransporter modulators, thallium flux, primary screen, cell-based, HEK293 KCC2, FluoZin-2 fluorescence, MLSMR; Solute carrier family 12 member 5 (Homo sapiens), Q9H2X9; KCC2 cells, thallium flux FluoZin-2 fluorescence; B-score of Tl+ flux slope (higher = more flux/activation; lower = inhibition) at 10 µM; actives 2.2% (n = 190,000); AID 1456, 2008;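 active means thallium flux slope and its plate-corrected score both differing from the plate sample mean at a set confidence after two filtering rounds, in either direction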;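 further: slope of fluorescence scaled to starting intensity during 10 to 20 s after thallium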
NPY2 pot ag = NPY-Y2 potentiators or agonists, primary screen, cell-based. activation, % at 3.6 µM. Neuropeptide Y receptor type 2 (Homo sapiens), P49146. cells expressing NPY-Y2, potentiator/agonist read-out. actives 0.45% (n = 220,000); in the data active means activation above about 27%;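 further: cells stimulated with NPY near EC25 plus isoproterenol at EC100; 0% = vehicle plus submaximal agonist and 100% = vehicle plus saturating agonist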
NPY-Y1 PAM-ag = NPY-Y1 receptor potentiators or agonists, primary screen, cell-based; Neuropeptide Y receptor type 1 (Homo sapiens), P25929; NPY-Y1 expressing cells, potentiator/agonist activation; activation, % at 3.6 µM; actives 0.37% (n = 220,000); AID 1304, 2008; in the data active means activation above about 33%, passing the limit was not always enough;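 further: cells stimulated with NPY at EC10 then isoproterenol at EC100; 0% = low agonist plus stimulus and 100% = saturating agonist plus stimulus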
Target sequence (P25929 whole entry, looked up): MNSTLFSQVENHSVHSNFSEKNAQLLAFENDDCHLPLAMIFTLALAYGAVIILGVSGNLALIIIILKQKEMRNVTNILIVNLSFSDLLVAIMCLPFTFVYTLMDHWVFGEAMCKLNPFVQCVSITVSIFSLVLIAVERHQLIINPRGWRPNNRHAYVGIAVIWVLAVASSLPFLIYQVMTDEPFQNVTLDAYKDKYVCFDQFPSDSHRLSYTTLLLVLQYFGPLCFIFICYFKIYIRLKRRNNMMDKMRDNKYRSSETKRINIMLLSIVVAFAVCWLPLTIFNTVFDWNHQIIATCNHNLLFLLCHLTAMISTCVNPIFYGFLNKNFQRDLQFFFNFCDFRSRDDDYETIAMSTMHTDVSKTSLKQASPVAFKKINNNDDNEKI
NPY Y1 blocker = NPY-Y1 receptor antagonists, primary screen, cell-based; AID 1040, 2008; Neuropeptide Y receptor type 1 (Homo sapiens), P25929; actives 1% (n = 200,000); HEK293-CNG Y1 cells, membrane potential fluorescence; NPY at EC95, then isoproterenol; inhibition, % at 3.6 µM;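 active means inhibition above the campaign mean inhibition of all tested compounds plus 3 SD, cut at about 20% in these data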;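 further: 0% = DMSO wells given NPY plus isoproterenol and 100% = isoproterenol alone without NPY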
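Material: HEK293 Y1/CNG channel cell line; also added: NPY (25 nM), isoproterenol (1 µM), Ro 20-1724 (25 µM); doses: one concentration, 3.6 µM, in 0.4% DMSO; schedule: compound incubation 1 h at room temperature, readout 45 min post-stimulation; technique: membrane potential fluorescence; measure: fluorescence ratio normalized to % inhibition between controls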
NPY1 antag conf = NPY-Y1 receptor antagonists, retest of hits, confirmation, HEK293-CNG cells, membrane potential fluorescence, triplicate | shares compounds with NPY Y1 blocker | cAMP; NPY challenge against isoproterenol-raised cAMP | inhibition, % at 3.6 µM | actives 21% (n = 1,200); in the data active means inhibition above about 20%;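 further: 0% = vehicle with agonist plus stimulus and 100% = stimulus alone without agonist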
NPY-Y2 antag ct = NPY-Y2 receptor antagonists, selectivity check, confirmation, counter-screen for NPY-Y1 antagonist project, HEK293-CNG cells, membrane potential fluorescence, triplicate; shares compounds with NPY Y1 blocker; antagonism; cells given NPY, then isoproterenol; inhibition, % at 3.6 µM; actives 28% (n = 1,200); AID 1255, 2008;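 further: 0% = DMSO with agonist challenge and 100% = reference antagonist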
Active calls of the source: *; / = no result shown. In the library only some 3.7% were active in any assay of this set; here they are far more common. Unless noted, no stated cut-off is given here; in the data, active means inhibition above about 17%; inactive means the rest.

SMILES	Furin inh	NPY Y2 blocker	KCC2 mod	NPY2 pot ag	NPY-Y1 PAM-ag	NPY Y1 blocker	NPY1 antag conf	NPY-Y2 antag ct
CCCSc1nc2cc(OC)c(OC)cc2c(=N)n1CCCN1CCOCC1	-16.1	/	-2.77	-43.1	-52.0	71.3*	22.4*	31.7*
COc1ccc(OC)c(/C=N/NC(=O)CNC(=O)c2ccc(S(=O)(=O)N3CCOCC3)cc2)c1	-7.0	0.3	0.0418	6.8	7.4	4.1	/	/
O=[N+]([O-])c1ccc(OCC(O)CNC2CCCC2)cc1 (configuration not stated)	-17.1	/	-0.164	-25.0	-40.4	/	/	/
Nc1nc2c(Cl)ccc(Cl)c2s1	-17.4	/	-0.416	-7.5	-5.2	0.4	/	/
CC(C)N1C(=O)C(Cc2nc3ccccc3c(=O)n2-c2ccccc2)c2ccccc21 (configuration not stated)	-6.1	2.0	/	-30.4	-56.8	22.1*	14.5	18.0*
C/C(=N\NC(=O)C1COc2ccccc2O1)c1cc2ccccc2o1 (configuration not stated)	-12.8	/	2.16	-5.1	-0.3	7.2	/	/
CCO/C(C)=C1/SC(=S)NC1=O	-5.3	/	-0.666	-5.6	-17.6	/	/	/
Cc1cc(F)ccc1S(=O)(=O)Nc1ncnc2sc3c(c12)CCC3	-8.8	/	-1.48	-0.7	7.5	-4.4	/	/
O=C(CSc1nnnn1-c1ccccc1)N1CCc2ccccc21	-21.2	-1.4	-1.27	-2.5	-16.6	6.2	/	/
Cc1nc2nc(SCC(=O)O)nn2c(C)c1Cc1ccccc1Cl	-37.6	/	1.23	-12.2	-28.4	23.0*	11.9	6.3
COC(=O)c1c(NC(=O)C2CCCCC2C(=O)O)sc2c1CCCCC2 (configuration not stated)	-6.9	/	-1.99	-4.9	-0.4	89.2*	8.1	5.2
Cc1sc(-c2ccncc2)nc1OC(=O)c1ccccc1	-45.0	3.7	/	-5.4	-15.3	-2.8	/	/
CCN(CC)S(=O)(=O)c1ccc2[nH]cc(C(=O)NCCN3CCCCCC3)c(=O)c2c1	-33.0	-2.4	0.0761	-7.8	-19.1	20.7*	0.0	0.7
CCc1cccc(C)c1NC(=S)N(CCCN1CCOCC1)Cc1cccnc1	-10.3	/	0.514	3.4	1.6	0.4	/	/
Cc1cccc2nc(-c3cccnc3)c(NCCC(C)C)n12	-39.4	/	0.555	-7.2	-0.1	21.8*	14.3	10.4
Cc1ccc(C2C(C(=O)c3cccs3)=C(O)C(=O)N2c2nnc(C)s2)cc1 (configuration not stated)	-10.2	/	-0.991	-15.8	-1.6	27.2*	30.5*	20.7*
O=C(NC(NC(=S)Nc1c(Cl)cccc1Cl)C(Cl)(Cl)Cl)OCc1ccccc1 (configuration not stated)	-13.4	4.5	-0.0452	11.7	27.2	21.7*	14.6	3.1
Cc1cc(N/N=C2/CCCc3ccccc32)nc2ccccc12	-22.5	/	0.13	-23.4	-36.9	28.8*	32.0*	29.4*
CCCCNC(=O)CN1C(=O)NC2(CCCc3ccccc32)C1=O (configuration not stated)	-28.4	-0.6	0.232	-8.7	-10.5	25.1*	-0.5	-0.3
CSc1nc(Oc2ccc(F)cc2)c2ccccc2n1	-6.7	11.4	/	-19.4	-22.6	22.8*	5.7	9.4
CC12CCC(C(=O)Nc3nccs3)(OC1=O)C2(C)C (configuration not stated)	-23.7	-1.2	0.0819	-3.1	15.9	-2.0	/	/
